Numbering of substitutions follows the chain as printed.
How the values were obtained:
[1] = system: neomycin-induced hair cell loss; conditions: ref Coffin et al. [2010]; cited from earlier work
human TRPA1 = human TRPA1 (Homo sapiens, UniProt O75762); test: Calcium flux in HEK-293 cells overexpressing TRPA1; type: cell-based; conditions: concentrations up to 1 mmol/L
human TRPV1 = human TRPV1 (Homo sapiens, UniProt Q8NER1); test: Calcium flux in HEK-293 cells overexpressing TRPV1; type: cell-based; conditions: concentrations up to 1 mmol/L
TRPV3-H426N = molecular target: T1, TRPV3-H426N (Homo sapiens, UniProt Q8NET8, H426N); test: Calcium flux in HEK-293 cells transiently transfected with TRPV3-H426N; type: cell-based
T1 sequence (Q8NET8 1-790 H426N): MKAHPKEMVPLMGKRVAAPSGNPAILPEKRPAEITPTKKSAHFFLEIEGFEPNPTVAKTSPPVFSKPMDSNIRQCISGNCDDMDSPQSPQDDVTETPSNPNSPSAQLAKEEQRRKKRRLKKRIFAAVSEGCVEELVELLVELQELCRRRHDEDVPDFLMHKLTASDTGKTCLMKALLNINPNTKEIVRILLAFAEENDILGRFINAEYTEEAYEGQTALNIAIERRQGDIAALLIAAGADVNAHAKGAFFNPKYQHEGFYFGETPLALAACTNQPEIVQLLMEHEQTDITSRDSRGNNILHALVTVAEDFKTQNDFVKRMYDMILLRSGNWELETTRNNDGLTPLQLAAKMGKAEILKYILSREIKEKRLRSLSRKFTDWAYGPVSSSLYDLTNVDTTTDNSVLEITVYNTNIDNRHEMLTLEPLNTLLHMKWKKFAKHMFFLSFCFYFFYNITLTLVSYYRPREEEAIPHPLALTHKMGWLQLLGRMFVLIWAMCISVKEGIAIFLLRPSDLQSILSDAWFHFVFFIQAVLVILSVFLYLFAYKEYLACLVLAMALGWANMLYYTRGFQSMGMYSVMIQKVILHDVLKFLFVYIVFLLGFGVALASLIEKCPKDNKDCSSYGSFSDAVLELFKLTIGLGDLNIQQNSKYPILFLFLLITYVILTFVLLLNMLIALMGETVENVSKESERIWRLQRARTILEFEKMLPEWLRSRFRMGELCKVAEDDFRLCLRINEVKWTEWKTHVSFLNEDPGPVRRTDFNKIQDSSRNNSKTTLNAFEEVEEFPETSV

human TRPV3 = molecular target: T2, human TRPV3 (Homo sapiens, UniProt Q8NET8); test: Whole-cell recordings in TRPV3-overexpressing HEK-293 cells; type: cell-based; conditions: 250 μmol/L, 500 μmol/L, 1 mmol/L; negative holding potential
T2 sequence (Q8NET8 1-790): T1 sequence (Q8NET8 1-790 H426N) with N426H
Outline: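 HEK-293 cells stably overexpressing human TRPV3 were plated on concanavalin A-coated coverslips and used within 24 h. Whole-cell voltage clamp at −60 or −70 mV with 3–5 MΩ pipettes. External saline: NaCl/KCl/MgCl2/HEPES/glucose/2 mmol/L CaCl2, pH 7.4. CsCl/EGTA internal, pH 7.3. Test compound was perfused or injected, with a fresh cell for each recording. Peak versus basal inward current was compared by one-tailed paired t-test.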

TRPV3-R696K = molecular target: T3, TRPV3-R696K (Homo sapiens, UniProt Q8NET8, R696K); test: Calcium flux in HEK-293 cells transiently transfected with TRPV3-R696K; type: cell-based; conditions: 100 μmol/L carvacrol, 100 μmol/L 2-APB, 100 and 200 μmol/L drofenine
T3 sequence (Q8NET8 1-790 R696K): T1 sequence (Q8NET8 1-790 H426N) with N426H, R696K

Sequence of human TRPA1 (O75762 whole entry): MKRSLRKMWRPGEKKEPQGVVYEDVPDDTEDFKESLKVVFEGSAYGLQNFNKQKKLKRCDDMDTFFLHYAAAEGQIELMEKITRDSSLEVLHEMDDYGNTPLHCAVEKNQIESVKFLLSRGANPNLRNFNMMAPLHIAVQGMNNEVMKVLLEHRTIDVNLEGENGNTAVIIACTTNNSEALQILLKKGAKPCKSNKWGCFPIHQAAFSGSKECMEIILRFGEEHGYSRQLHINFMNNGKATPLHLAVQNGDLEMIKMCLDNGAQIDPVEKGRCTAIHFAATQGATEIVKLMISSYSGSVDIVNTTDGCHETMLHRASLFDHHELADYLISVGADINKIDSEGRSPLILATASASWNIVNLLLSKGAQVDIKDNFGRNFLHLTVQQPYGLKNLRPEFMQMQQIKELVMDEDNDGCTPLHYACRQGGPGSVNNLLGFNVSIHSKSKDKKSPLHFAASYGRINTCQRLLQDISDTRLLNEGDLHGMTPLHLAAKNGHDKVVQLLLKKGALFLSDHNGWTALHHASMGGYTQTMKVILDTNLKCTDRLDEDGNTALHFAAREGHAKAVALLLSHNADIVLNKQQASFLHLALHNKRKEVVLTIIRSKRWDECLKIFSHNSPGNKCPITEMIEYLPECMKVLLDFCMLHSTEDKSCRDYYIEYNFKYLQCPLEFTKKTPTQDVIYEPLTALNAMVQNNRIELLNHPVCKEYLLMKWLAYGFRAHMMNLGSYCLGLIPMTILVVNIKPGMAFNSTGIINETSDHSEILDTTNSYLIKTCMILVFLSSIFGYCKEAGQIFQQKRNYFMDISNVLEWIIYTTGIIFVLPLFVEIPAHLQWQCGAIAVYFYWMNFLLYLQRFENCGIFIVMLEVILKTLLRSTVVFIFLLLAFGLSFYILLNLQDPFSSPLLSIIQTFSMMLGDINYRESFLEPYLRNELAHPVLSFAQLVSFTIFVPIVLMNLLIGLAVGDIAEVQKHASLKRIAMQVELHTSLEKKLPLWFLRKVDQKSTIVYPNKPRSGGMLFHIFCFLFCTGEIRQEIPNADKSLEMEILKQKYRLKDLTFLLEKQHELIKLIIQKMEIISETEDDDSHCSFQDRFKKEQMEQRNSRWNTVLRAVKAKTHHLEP
Sequence of human TRPV1 (Q8NER1 whole entry): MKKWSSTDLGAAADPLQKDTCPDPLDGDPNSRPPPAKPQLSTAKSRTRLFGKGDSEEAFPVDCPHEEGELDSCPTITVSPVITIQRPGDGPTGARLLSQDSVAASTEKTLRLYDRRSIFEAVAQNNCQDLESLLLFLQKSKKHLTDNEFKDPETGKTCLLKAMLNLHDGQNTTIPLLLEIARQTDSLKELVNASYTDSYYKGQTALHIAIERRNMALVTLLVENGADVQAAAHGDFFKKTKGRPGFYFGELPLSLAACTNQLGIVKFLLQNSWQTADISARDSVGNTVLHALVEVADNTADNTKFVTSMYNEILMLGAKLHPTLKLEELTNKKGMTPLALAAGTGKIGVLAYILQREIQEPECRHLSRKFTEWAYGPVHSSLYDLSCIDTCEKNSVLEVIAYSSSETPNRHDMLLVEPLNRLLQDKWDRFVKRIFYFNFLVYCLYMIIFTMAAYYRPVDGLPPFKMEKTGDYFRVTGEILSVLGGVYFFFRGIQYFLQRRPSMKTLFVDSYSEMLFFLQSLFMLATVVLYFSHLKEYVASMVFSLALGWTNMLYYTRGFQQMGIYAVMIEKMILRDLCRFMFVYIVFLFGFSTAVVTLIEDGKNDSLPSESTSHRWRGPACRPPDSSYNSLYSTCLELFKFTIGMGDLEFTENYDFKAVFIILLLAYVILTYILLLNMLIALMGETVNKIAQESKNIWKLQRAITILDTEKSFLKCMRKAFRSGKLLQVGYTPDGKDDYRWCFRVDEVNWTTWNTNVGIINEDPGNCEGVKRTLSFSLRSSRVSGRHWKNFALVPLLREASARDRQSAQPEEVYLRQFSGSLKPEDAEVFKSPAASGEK

Q: Which “effect on neomycin-induced hair cell loss” value [1] does the source give for `CCN(CC)CCOC(=O)C(c1ccccc1)C1CCCCC1` (stereo not shown) [drofenine] here?
A: inhibitor of neomycin-induced hair cell loss

Q: And the “activation of TRPA1” value (human TRPA1)?
A: not observed

Q: What about the “activation of TRPV1” value (human TRPV1) of the same molecule?
A: not observed

Q: And the “calcium flux in TRPV3-H426N relative to TRPV3-WT” value (TRPV3-H426N; agonist 100 μmol/L)?
A: reduced activation relative to TRPV3-WT

Q: And the “calcium flux in TRPV3-H426N relative to TRPV3-WT” value (TRPV3-H426N; agonist 200 μmol/L)?
A: did not reduce TRPV3 activation

Q: And the inward currents (human TRPV3)?
A: dose-dependently induced inward currents

Q: What about the “calcium flux in TRPV3-R696K” value (TRPV3-R696K) of the same molecule?
A: diminished-to-no-function
